In ChEMBL document CHEMBL1165881, “Synthesis and cytotoxicity evaluation of (tetrahydro-beta-carboline)-1,3,5-triazine hybrids as anticancer agents” (Eur J Med Chem, 2010):

Key:
[1] = test system: K562; assay: Cytotoxicity against human K562 cells after 72 hrs by MTT assay; type: functional, cell-based
Method in brief: (§1)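 Seeded at 5000–10000 cells/well, incubated at 37 °C in CO2 with compounds at a range of concentrations, controls included, in triplicate wells. After 72 h, MTT solution (5 mg/mL) added; absorbance read at 540 nm. % cytotoxicity = 100 × [1 − (X/R1)] versus control absorbance; IC50 by nonlinear regression. Values are means of at least two independent experiments, three determinations each.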

[2] = Cytotoxicity against mouse NIH/3T3 cells after 72 hrs by MTT assay; type: cell-based, NIH3T3; method in brief: as §1
[3] = test system: DU-145; assay: Cytotoxicity against human DU145 cells after 72 hrs by MTT assay; type: functional, cell-based; method in brief: as §1
[4] = test system: PA-1; assay: Cytotoxicity against human PA1 cells after 72 hrs by MTT assay; type: functional, cell-based; method in brief: as §1
[5] = test system: MIA PaCa-2; assay: Cytotoxicity against human MIAPaCa2 cells after 72 hrs by MTT assay; type: functional, cell-based; method in brief: as §1
[6] = test system: A549; assay: Cytotoxicity against human […] cells after 72 hrs by MTT assay; type: functional, cell-based; method in brief: as §1
[7] = test system: KB; assay: Cytotoxicity against human KB cells after 72 hrs by MTT assay; type: functional, cell-based; method in brief: as §1
[8] = test system: MCF7; assay: Cytotoxicity against human MCF7 cells after 72 hrs by MTT assay; type: functional, cell-based; method in brief: as §1
[9] = test system: SW-620; assay: Cytotoxicity against human SW620 cells after 72 hrs by MTT assay; type: functional, cell-based; method in brief: as §1
[10] = Homo sapiens, K562, 72 h, read-out: IC50
[11] = Mus musculus, NIH3T3, 72 h, read-out: IC50
[12] = Homo sapiens, DU-145, 72 h, read-out: IC50
[13] = Homo sapiens, PA-1, 72 h, read-out: IC50
[14] = Homo sapiens, MIA PaCa-2, 72 h, read-out: IC50
[15] = Homo sapiens, A549, 72 h, read-out: IC50
[16] = Homo sapiens, MCF7, 72 h, read-out: IC50
[17] = Homo sapiens, SW-620, 72 h, read-out: IC50

## COC(=O)[C@@H]1Cc2c([nH]c3ccccc23)[C@H](c2ccc(OC)cc2)N1c1nc(N2CCN(C)CC2)nc(N2CCN(C)CC2)n1
[1]; k562, read-out: IC50
  IC50: 4.83 µM
[2]; nih3t3, read-out: IC50
  IC50: 1620 nM
[3]; du-145, read-out: IC50
  IC50: 10300 nM
[4]; pa-1, read-out: IC50
  IC50: 2770 nM
[5]; mia paca-2, read-out: IC50
  IC50: 3.62 µM
[6]; a549, read-out: IC50
  IC50: 3.13 µM
[7]; kb
  IC50: 7540 nM
[8]; mcf7, read-out: IC50
  IC50: 9 µM
[9]; sw-620, read-out: IC50
  IC50: 1190 nM

## COC(=O)[C@H]1Cc2c([nH]c3ccccc23)[C@@H](c2ccccc2)N1c1nc(N2CCN(C)CC2)nc(N2CCN(C)CC2)n1
[1]; [10]
  IC50: 6.45 µM
[2]; [11]
  IC50: 11400 nM
[3]; [12]
  IC50: 7760 nM
[4]; [13]
  IC50: 1790 nM
[5]; [14]
  IC50: 5.88 µM
[6]; [15]
  IC50: 8.62 µM
[7]; Homo sapiens, KB, 72 h
  IC50: 1830 nM
[8]; [16]
  IC50: 8.28 µM
[9]; [17]
  IC50: 3240 nM

## CCCNc1nc(NCCC)nc(N2[C@@H](c3ccc(OC)cc3)c3[nH]c4ccccc4c3C[C@@H]2C(=O)OC)n1 (racemic)
[1]; k562
  IC50: Not Active
[2]; nih3t3
  IC50: Not Active
[3]; du-145
  IC50: Not Active
[4]; pa-1
  IC50: Not Active
[5]; mia paca-2
  IC50: Not Active
[6]; a549
  IC50: Not Active
[7]; Homo sapiens, KB, 72 h
  IC50: 122 nM
[8]; mcf7
  IC50: Not Active
[9]; sw-620
  IC50: Not Active

## COC(=O)[C@H]1Cc2c([nH]c3ccccc23)[C@H](c2ccc(Cl)cc2)N1c1nc(N2CCN(C)CC2)nc(N2CCN(C)CC2)n1 (racemic)
[1]; [10]
  IC50: 5.01 µM
[2]; [11]
  IC50: 2220 nM
[3]; du-145
  IC50: Not Active
[4]; [13]
  IC50: 6390 nM
[5]; [14]
  IC50: 7.12 µM
[7]; Homo sapiens, KB, 72 h
  IC50: 1980 nM
[8]; mcf7
  IC50: Not Active
[9]; [17]
  IC50: 2730 nM

## CCCNc1nc(NCCC)nc(N2[C@@H](c3ccc(C)cc3)c3[nH]c4ccccc4c3C[C@@H]2C(=O)OC)n1 (racemic)
[1]; k562
  IC50: Not Active
[2]; nih3t3
  IC50: Not Active
[3]; du-145
  IC50: Not Active
[4]; pa-1
  IC50: Not Active
[5]; mia paca-2
  IC50: Not Active
[6]; a549
  IC50: Not Active
[7]; Homo sapiens, KB, 72 h
  IC50: 665 nM
[8]; mcf7
  IC50: Not Active
[9]; sw-620
  IC50: Not Active

## CCCN1CCN(c2nc(N3CCN(CCC)CC3)nc(N3[C@H](c4ccc(OC)cc4)c4[nH]c5ccccc5c4C[C@H]3C(=O)OC)n2)CC1
[2]; [11]
  IC50: 2240 nM
[3]; [12]
  IC50: 7110 nM
[4]; pa-1
  IC50: Not Active
[6]; [15]
  IC50: 1.67 µM
[7]; Homo sapiens, KB, 72 h
  IC50: 3540 nM
[8]; [16]
  IC50: 2.07 µM
[9]; sw-620
  IC50: Not Active

## COC(=O)[C@@H]1Cc2c([nH]c3ccccc23)[C@@H](c2ccc(C(C)C)cc2)N1c1nc(N2CCN(C)CC2)nc(N2CCN(C)CC2)n1
[1]; [10]
  IC50: 2.24 µM
[2]; [11]
  IC50: 2630 nM
[3]; du-145
  IC50: Not Active
[4]; [13]
  IC50: 2890 nM
[5]; mia paca-2
  IC50: Not Active
[6]; [15]
  IC50: 1.75 µM
[7]; Homo sapiens, KB, 72 h
  IC50: 3730 nM
[8]; [16]
  IC50: 6.73 µM
[9]; [17]
  IC50: 5920 nM

## COC(=O)[C@@H]1Cc2c([nH]c3ccccc23)[C@H](c2ccc(OC)cc2)N1c1nc(N2CCN(C)CC2)nc(N2CCN(C)CC2)n1 (racemic)
[1]; [10]
  IC50: 7.13 µM
[2]; [11]
  IC50: 2330 nM
[3]; [12]
  IC50: 5350 nM
[4]; [13]
  IC50: 2720 nM
[5]; mia paca-2, read-out: IC50
  IC50: 7.37 µM
[6]; a549, read-out: IC50
  IC50: 6.3 µM
[7]; kb
  IC50: 1460 nM
[8]; [16]
  IC50: 6.06 µM
[9]; sw-620, read-out: IC50
  IC50: 3320 nM

## COC(=O)[C@@H]1Cc2c([nH]c3ccccc23)[C@@H](c2ccc(C)cc2)N1c1nc(N2CCN(C)CC2)nc(N2CCN(C)CC2)n1 (racemic)
[1]; k562
  IC50: Not Active
[2]; nih3t3
  IC50: Not Active
[3]; du-145
  IC50: Not Active
[4]; pa-1
  IC50: Not Active
[5]; mia paca-2
  IC50: Not Active
[6]; a549
  IC50: Not Active
[7]; Homo sapiens, KB, 72 h
  IC50: 106 nM
[8]; mcf7
  IC50: Not Active
[9]; sw-620
  IC50: Not Active

## COC(=O)[C@H]1Cc2c([nH]c3ccccc23)[C@H](c2ccc(C)cc2)N1c1nc(N2CCN(C)CC2)nc(N2CCN(C)CC2)n1
[1]; [10]
  IC50: 3.22 µM
[2]; [11]
  IC50: 2160 nM
[3]; [12]
  IC50: 2140 nM
[4]; [13]
  IC50: 6910 nM
[5]; [14]
  IC50: 7 µM
[6]; [15]
  IC50: 2.34 µM
[7]; Homo sapiens, KB, 72 h
  IC50: 1860 nM
[8]; [16]
  IC50: 5.89 µM
[9]; [17]
  IC50: 2650 nM

## COC(=O)[C@H]1Cc2c([nH]c3ccccc23)[C@@H](c2ccc(OC)cc2)N1c1nc(N2CCN(C)CC2)nc(N2CCN(C)CC2)n1
[1]; [10]
  IC50: 4.48 µM
[2]; [11]
  IC50: 5280 nM
[3]; [12]
  IC50: 2450 nM
[4]; [13]
  IC50: 3340 nM
[5]; [14]
  IC50: 5.26 µM
[6]; [15]
  IC50: 11.5 µM
[7]; Homo sapiens, KB, 72 h
  IC50: 1820 nM
[8]; [16]
  IC50: 12.3 µM
[9]; [17]
  IC50: 3270 nM

## COC(=O)[C@H]1Cc2c([nH]c3ccccc23)[C@H](c2ccccc2)N1c1nc(N2CCN(C)CC2)nc(N2CCN(C)CC2)n1
[1]; [10]
  IC50: 5.34 µM
[2]; [11]
  IC50: 6000 nM
[3]; [12]
  IC50: 2810 nM
[4]; [13]
  IC50: 1930 nM
[5]; [14]
  IC50: 6.11 µM
[7]; Homo sapiens, KB, 72 h
  IC50: 1980 nM
[8]; [16]
  IC50: 6.21 µM
[9]; [17]
  IC50: 2840 nM

## COC(=O)[C@@H]1Cc2c([nH]c3ccccc23)[C@H](c2cc(OC)c(OC)c(OC)c2)N1c1nc(N2CCN(C)CC2)nc(N2CCN(C)CC2)n1 (racemic)
[2]; [11]
  IC50: 6710 nM
[3]; [12]
  IC50: 5220 nM
[4]; [13]
  IC50: 5320 nM
[7]; Homo sapiens, KB, 72 h
  IC50: 17900 nM
[8]; [16]
  IC50: 5.96 µM

## COC(=O)[C@@H]1Cc2c([nH]c3ccccc23)[C@H](c2ccc(C(C)C)cc2)N1c1nc(N2CCN(C)CC2)nc(N2CCN(C)CC2)n1
[1]; [10]
  IC50: 6.43 µM
[2]; [11]
  IC50: 1170 nM
[3]; [12]
  IC50: 2870 nM
[4]; [13]
  IC50: 270 nM
[5]; [14]
  IC50: 1.81 µM
[6]; [15]
  IC50: 1.76 µM
[7]; Homo sapiens, KB, 72 h
  IC50: 6880 nM
[8]; [16]
  IC50: 5.93 µM
[9]; [17]
  IC50: 1930 nM

## CCN1CCN(c2nc(N3CCN(CC)CC3)nc(N3[C@H](c4ccc(OC)cc4)c4[nH]c5ccccc5c4C[C@H]3C(=O)OC)n2)CC1
[2]; [11]
  IC50: 1860 nM
[3]; [12]
  IC50: 1670 nM
[4]; pa-1
  IC50: Not Active
[6]; [15]
  IC50: 1.61 µM
[7]; Homo sapiens, KB, 72 h
  IC50: 1220 nM
[8]; [16]
  IC50: 1.34 µM
[9]; sw-620
  IC50: Not Active

## COC(=O)[C@H]1Cc2c([nH]c3ccccc23)[C@H](c2ccc(OC)cc2)N1c1nc(N2CCN(C)CC2)nc(N2CCN(C)CC2)n1
[1]; [10]
  IC50: 6 µM
[2]; [11]
  IC50: 3160 nM
[3]; [12]
  IC50: 2580 nM
[4]; [13]
  IC50: 2050 nM
[5]; [14]
  IC50: 6.23 µM
[7]; Homo sapiens, KB, 72 h
  IC50: 990 nM
[8]; [16]
  IC50: 11 µM
[9]; [17]
  IC50: 2150 nM

## COC(=O)[C@H]1Cc2c([nH]c3ccccc23)[C@H](c2cc(OC)c(OC)c(OC)c2)N1c1nc(N2CCN(C)CC2)nc(N2CCN(C)CC2)n1 (relative stereo)
[1]; [10]
  IC50: 3 µM
[2]; [11]
  IC50: 2170 nM
[3]; [12]
  IC50: 2010 nM
[4]; [13]
  IC50: 2750 nM
[5]; [14]
  IC50: 7.54 µM
[6]; [15]
  IC50: 5.67 µM
[7]; Homo sapiens, KB, 72 h
  IC50: 2430 nM
[8]; mcf7
  IC50: Not Active
[9]; [17]
  IC50: 3150 nM

## COC(=O)[C@@H]1Cc2c([nH]c3ccccc23)[C@@H](c2ccc(OC)cc2)N1c1nc(N2CCN(C)CC2)nc(N2CCN(C)CC2)n1 (racemic)
[1]; k562
  IC50: Not Active
[2]; nih3t3, read-out: IC50
  IC50: 4780 nM
[3]; [12]
  IC50: 10500 nM
[4]; [13]
  IC50: 2030 nM
[5]; mia paca-2, read-out: IC50
  IC50: 6.35 µM
[6]; a549, read-out: IC50
  IC50: 5.67 µM
[7]; kb
  IC50: 1870 nM
[8]; mcf7, read-out: IC50
  IC50: 12.4 µM
[9]; sw-620, read-out: IC50
  IC50: 4260 nM
